The source made the active and inactive calls. No cut-off for these calls is given here.
How the values were obtained:
[1] = biological target: T1, M-phase inducer phosphatase 2 (Homo sapiens, UniProt P30305); assay: Inhibition of CDC25B (unknown origin)
T1 sequence (P30305 whole entry): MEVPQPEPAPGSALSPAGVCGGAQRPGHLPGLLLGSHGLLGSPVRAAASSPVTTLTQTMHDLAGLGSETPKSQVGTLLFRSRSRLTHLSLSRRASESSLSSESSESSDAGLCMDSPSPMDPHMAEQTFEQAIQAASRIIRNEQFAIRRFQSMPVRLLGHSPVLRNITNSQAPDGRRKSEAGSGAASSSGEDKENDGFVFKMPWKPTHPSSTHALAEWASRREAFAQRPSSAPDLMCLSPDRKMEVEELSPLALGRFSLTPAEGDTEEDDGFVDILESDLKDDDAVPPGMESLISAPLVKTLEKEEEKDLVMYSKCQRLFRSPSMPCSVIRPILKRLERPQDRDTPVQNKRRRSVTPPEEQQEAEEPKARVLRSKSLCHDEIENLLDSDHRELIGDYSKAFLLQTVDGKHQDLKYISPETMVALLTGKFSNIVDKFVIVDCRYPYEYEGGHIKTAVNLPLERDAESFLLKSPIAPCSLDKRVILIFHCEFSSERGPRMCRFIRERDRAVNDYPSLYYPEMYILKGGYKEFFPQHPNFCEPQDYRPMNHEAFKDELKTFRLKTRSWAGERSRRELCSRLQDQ

[2] = biological target: Tyrosine-protein phosphatase non-receptor type 6 (Homo sapiens, UniProt P29350); assay: Inhibition of SHP-1 (unknown origin)
[3] = biological target: T2, Tyrosine-protein phosphatase non-receptor type 11 (Homo sapiens, UniProt Q06124); assay: Inhibition of SHP-2 (unknown origin)
T2 sequence (Q06124 whole entry): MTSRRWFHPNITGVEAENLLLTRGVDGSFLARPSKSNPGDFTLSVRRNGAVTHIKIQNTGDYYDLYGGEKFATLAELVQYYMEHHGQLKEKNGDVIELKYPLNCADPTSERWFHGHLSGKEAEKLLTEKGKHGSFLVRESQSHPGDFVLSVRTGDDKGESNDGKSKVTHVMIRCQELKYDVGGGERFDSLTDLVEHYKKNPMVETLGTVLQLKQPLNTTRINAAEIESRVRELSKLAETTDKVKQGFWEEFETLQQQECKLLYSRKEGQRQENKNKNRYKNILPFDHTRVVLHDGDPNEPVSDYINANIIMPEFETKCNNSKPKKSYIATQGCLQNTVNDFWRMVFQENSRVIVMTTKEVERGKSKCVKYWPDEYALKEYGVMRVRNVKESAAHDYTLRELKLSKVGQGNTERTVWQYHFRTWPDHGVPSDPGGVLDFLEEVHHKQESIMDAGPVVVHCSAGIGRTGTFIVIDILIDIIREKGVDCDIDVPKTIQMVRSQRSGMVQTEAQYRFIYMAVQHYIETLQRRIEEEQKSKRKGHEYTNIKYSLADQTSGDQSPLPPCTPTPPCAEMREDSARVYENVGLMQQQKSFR

[4] = biological target: T3, Tyrosine-protein phosphatase non-receptor type 1 (Homo sapiens, UniProt P18031); assay: Inhibition of GST-tagged PTP1B (unknown origin) using pNPP as substrate measured for 2 mins by colorimetric analysis
T3 sequence (P18031 whole entry): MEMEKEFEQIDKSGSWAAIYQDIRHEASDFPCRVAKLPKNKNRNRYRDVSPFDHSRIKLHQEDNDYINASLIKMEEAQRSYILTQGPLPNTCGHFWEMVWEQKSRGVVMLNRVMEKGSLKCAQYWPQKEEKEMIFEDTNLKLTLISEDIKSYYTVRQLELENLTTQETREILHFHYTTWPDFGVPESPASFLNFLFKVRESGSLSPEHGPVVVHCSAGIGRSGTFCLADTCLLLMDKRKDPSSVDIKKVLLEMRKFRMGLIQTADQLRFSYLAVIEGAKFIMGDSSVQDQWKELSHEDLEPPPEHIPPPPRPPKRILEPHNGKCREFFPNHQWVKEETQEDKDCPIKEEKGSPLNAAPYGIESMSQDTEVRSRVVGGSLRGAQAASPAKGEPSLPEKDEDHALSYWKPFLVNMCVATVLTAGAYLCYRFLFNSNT

[5] = biological target: T4, Tyrosine-protein phosphatase non-receptor type 1 (Rattus norvegicus) (UniProt P20417); assay: Inhibition of PTP1B in rat L6 cells assessed as insulin-induced Akt phosphorylation preincubated for 2 hrs followed by insulin challenge for 10 mins by Western blotting analysis; assay type: cell-based
T4 sequence (whole entry): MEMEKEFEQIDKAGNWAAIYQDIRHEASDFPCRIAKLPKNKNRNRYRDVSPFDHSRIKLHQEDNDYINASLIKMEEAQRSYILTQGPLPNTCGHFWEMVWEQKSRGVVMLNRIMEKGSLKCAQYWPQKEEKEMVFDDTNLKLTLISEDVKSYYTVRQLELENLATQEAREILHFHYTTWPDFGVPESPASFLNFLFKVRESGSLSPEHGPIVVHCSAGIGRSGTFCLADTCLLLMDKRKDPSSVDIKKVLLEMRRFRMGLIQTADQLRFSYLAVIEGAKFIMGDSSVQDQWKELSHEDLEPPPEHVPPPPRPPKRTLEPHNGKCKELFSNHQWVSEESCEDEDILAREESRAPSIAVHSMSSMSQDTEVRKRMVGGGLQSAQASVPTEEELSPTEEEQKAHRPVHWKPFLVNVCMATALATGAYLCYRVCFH
Outline: (§1)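 Rat L6 myoblasts were differentiated in DMEM with 2% FBS and used as myotubes 5–7 days later. They were serum-starved 2 h, treated with compound 2 h (0.2% DMSO vehicle), then given 10 nM insulin for 10 min. Lysates were run on 8% SDS-PAGE and immunoblotted for phospho-Akt (Ser473), with β-actin as loading control.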

[6] = biological target: T4, Tyrosine-protein phosphatase non-receptor type 1 (Rattus norvegicus); assay: Inhibition of PTP1B in rat L6 cells assessed as insulin-stimulated 2-deoxy-[3H]-deoxy-glucose uptake at 20 uM preincubated for 2 hrs followed by insulin challenge for 30 mins; assay type: cell-based
Outline: (§2)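 Differentiated L6 myotubes were serum-starved 2 h, treated with compound, then stimulated with 10 nM insulin for 30 min. Cells were washed in HEPES-buffered saline, pH 7.4, and incubated 15 min with 2-deoxy-[3H]-glucose. After ice-cold PBS washes they were lysed in 0.1% Triton X-100 and radioactivity was counted. Data are averages of at least three independent replicates.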

[7] = biological target: T4, Tyrosine-protein phosphatase non-receptor type 1 (Rattus norvegicus); assay: Inhibition of PTP1B in rat L6 cells assessed as insulin-stimulated 2-deoxy-[3H]-deoxy-glucose uptake at 10 uM preincubated for 2 hrs followed by insulin challenge for 30 mins; assay type: cell-based; outline: as §2
[8] = biological target: T4, Tyrosine-protein phosphatase non-receptor type 1 (Rattus norvegicus); assay: Inhibition of PTP1B in rat L6 cells assessed as insulin-induced Akt phosphorylation at 5 to 10 uM preincubated for 2 hrs followed by insulin challenge for 10 mins by Western blotting analysis; assay type: cell-based; outline: as §1
Homo sapiens = species: Homo sapiens; assay: Selectivity ratio of IC50 for TCPTP (unknown origin) to IC50 for GST-tagged PTP1B (unknown origin)

Chain of Tyrosine-protein phosphatase non-receptor type 6 (P29350 whole entry): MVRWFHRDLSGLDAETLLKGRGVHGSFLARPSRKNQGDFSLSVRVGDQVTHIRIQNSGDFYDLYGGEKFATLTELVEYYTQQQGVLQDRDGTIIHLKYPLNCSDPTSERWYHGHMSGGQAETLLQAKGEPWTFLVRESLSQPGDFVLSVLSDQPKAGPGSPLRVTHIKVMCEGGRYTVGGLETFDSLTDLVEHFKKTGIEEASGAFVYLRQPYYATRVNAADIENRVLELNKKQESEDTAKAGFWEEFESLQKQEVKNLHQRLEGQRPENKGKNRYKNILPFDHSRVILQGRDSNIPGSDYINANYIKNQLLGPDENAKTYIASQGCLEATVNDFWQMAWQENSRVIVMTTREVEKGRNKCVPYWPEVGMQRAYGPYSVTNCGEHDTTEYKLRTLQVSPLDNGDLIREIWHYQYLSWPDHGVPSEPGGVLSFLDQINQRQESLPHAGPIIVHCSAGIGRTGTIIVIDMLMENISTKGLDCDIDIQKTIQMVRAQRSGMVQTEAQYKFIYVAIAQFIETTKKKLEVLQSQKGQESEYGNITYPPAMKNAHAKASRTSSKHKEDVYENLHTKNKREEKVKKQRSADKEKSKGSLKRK

IC50 [1]: 1.62 µM | IC50 [2]: 12.6 µM | IC50 [3]: 9.89 µM | IC50 [4]: 0.54 µM | inhibition [5]: Dose-dependent effect | inhibition [6]: 86% | inhibition [7]: 40% | inhibition [8]: Active | Ratio IC50 (Homo sapiens): 2.6
SMILES: O=C(CCc1c[nH]c2ccccc12)N[C@@H](Cc1ccc(OCc2ccccc2)cc1)c1nc(C(=O)Nc2cc(F)ccc2C(=O)O)c(-c2ccccc2)s1
